G6PDH CS: counter-screen for G6PDH assay hits: L. mesenteroides G6PDH inhibition | Purified L. mesenteroides G6PDH, diaphorase/resazurin coupled fluorescence, 45 min | inhibition, % at 5 µM | 0.12% of 200,000 active
L major viab: reduces viability of Leishmania major promastigotes; AID 1063; 9% of 200,000 active; resazurin fluorescence viability; inhibition, % at 10 µM;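 further: promastigotes grown with compound for 44 hours at 28 °C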
Diaph inh CS: diaphorase inhibition or chemical oxidation counter-screen. diaphorase resazurin-to-resorufin fluorescence, NADH, 16 min; bacterial (C. kluyveri) enzyme, not human. inhibition, % at 20 µM. 0.69% of 190,000 active. AID 1217;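 active means primary screen inhibition at 20 µM above a set limit, cut at about 50% in these data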
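Benchmarks: positive control wells lacking NADH, neutral wells with DMSO only. System: bacterial diaphorase enzyme (C. kluyveri). Input: 0.14 U/mL diaphorase, enzyme working solution. Detection: resorufin fluorescence, excitation 544 nm, emission 590 nm. Times: 16-min room-temperature incubation before reading.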
Diaphorase act: diaphorase activation or chemical reduction counter-screen. Diaphorase/resazurin coupled assay, resorufin fluorescence, 16 min; stronger effect = higher value; 1 = vehicle wells, 0 = NADH-free wells. activation factor at 20 µM. 0.005% of 190,000 active;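 active means diaphorase activity raised at least twofold by the compound at 20 µM; inactive means activation factor below 2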
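Material: purified diaphorase enzyme from Clostridium kluyveri / Medium: HEPES pH 7.4 buffer with MgCl2 and Tween 20 / Schedule: enzyme reaction of 16 min at room temperature / Measured by: resorufin fluorescence, excitation 544 nm, emission 590 nm / Evaluation: rise in resorufin formation, marking diaphorase activation or chemical reduction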
WT yeast gro inh: growth inhibition of WT yeast, mitochondrial fusion screen. AID 1362. inhibition, % at 10 µM. mitochondrial fusion phenotypic screen, WT strain. 2.1% of 190,000 active; in the data active means inhibition above about 58%; tested in S. cerevisiae
A number is an active result. The list is not random: actives were taken first. Their share in the collection is about 11%. Unless noted, no stated cut-off is given here; in the data, active means inhibition above about 50%; inactive means the rest.

Screening COc1ccc(CC(=O)O/N=C(\N)Cc2ccc(OC)c(OC)c2)cc1 returned G6PDH CS inactive, L major viab 91.9, Diaph inh CS inactive and Diaphorase act inactive.
COc1cc(C(=O)O/N=C2\CCCc3c2ccc(OC)c3[N+](=O)[O-])cc(OC)c1OC was read as G6PDH CS inactive, L major viab inactive, Diaph inh CS inactive, Diaphorase act inactive and WT yeast gro inh inactive.
`Cc1ccccc1NC(=O)/C=C/c1ccc([N+](=O)[O-])s1` gave G6PDH CS inactive, L major viab 82, Diaph inh CS inactive, Diaphorase act inactive and WT yeast gro inh inactive.
`CCOC(=O)C1CC(c2ccc(Cl)cc2)=NNC1=O` (stereo not drawn) gave G6PDH CS inactive, L major viab inactive, Diaph inh CS inactive, Diaphorase act inactive and WT yeast gro inh inactive.
For CCCCOC(=O)Cn1c(=O)c2c(nc(Br)n2Cc2ccccc2)n(C)c1=O the results were G6PDH CS inactive, L major viab inactive, Diaph inh CS inactive, Diaphorase act inactive and WT yeast gro inh inactive.
Screening Oc1ccc(Nc2nc(NCC3CCCO3)c3ccccc3n2)cc1 (stereo not drawn) returned G6PDH CS inactive, L major viab 100, Diaph inh CS inactive, Diaphorase act inactive and WT yeast gro inh inactive.
`Cn1c(=O)c2c(nc(Oc3ccccn3)n2C)n(C)c1=O` gave G6PDH CS inactive, Diaph inh CS inactive and Diaphorase act inactive.
`Oc1ccccc1Nc1nc(NCC2CCCO2)c2ccccc2n1` (stereo not drawn) gave G6PDH CS inactive, L major viab 82, Diaph inh CS inactive, Diaphorase act inactive and WT yeast gro inh inactive.
For CCCCn1c(N)c(S(=O)(=O)c2ccc(C)cc2)c2nc3ccccc3nc21 the results were G6PDH CS inactive, L major viab 56.3, Diaph inh CS inactive, Diaphorase act inactive and WT yeast gro inh inactive.
For O=C(OCCn1cncn1)c1cc2ccccc2oc1=O the results were G6PDH CS inactive, L major viab inactive, Diaph inh CS inactive, Diaphorase act inactive and WT yeast gro inh inactive.
`CC(=O)N1N=C(c2ccc(Br)cc2)CC1c1cn(C)c2ccccc12` (stereo not drawn) gave G6PDH CS inactive, L major viab inactive, Diaph inh CS inactive, Diaphorase act inactive and WT yeast gro inh 74.2.
O=C(Nc1ccccc1C(=O)NCc1cccnc1)c1ccc(Cl)cc1Cl was read as G6PDH CS inactive, L major viab inactive, Diaph inh CS inactive, Diaphorase act inactive and WT yeast gro inh inactive.
Screening CC(CNCC1CCCO1)COc1cccc2ccccc12 (stereo not drawn) returned G6PDH CS inactive, L major viab 79.9, Diaph inh CS inactive, Diaphorase act inactive and WT yeast gro inh inactive.
Fc1ccc(-c2cc(C(F)(F)F)n3ncnc3n2)cc1 was read as G6PDH CS inactive, L major viab inactive, Diaph inh CS inactive, Diaphorase act inactive and WT yeast gro inh inactive.
For CCNc1ccccc(C(=O)/C=C/c2ccc3c(c2)OCO3)c1=O the results were G6PDH CS inactive, L major viab 63.4, Diaph inh CS inactive, Diaphorase act inactive and WT yeast gro inh inactive.
Screening CCOC(=O)c1c(C)[nH]c(C)c1C(=O)CSc1nnc(-c2ccncc2)n1Cc1ccccc1 returned G6PDH CS inactive, L major viab inactive, Diaph inh CS inactive, Diaphorase act inactive and WT yeast gro inh inactive.
`CCCC(=O)N1CCN(c2ccc(NC(=O)c3ccc([N+](=O)[O-])o3)cc2)CC1` gave G6PDH CS inactive, L major viab 100, Diaph inh CS inactive, Diaphorase act inactive and WT yeast gro inh inactive.
`CCCn1c(=N)n(CC(=O)C(C)(C)C)c2ccccc21` gave G6PDH CS inactive, L major viab 81.0, Diaph inh CS inactive, Diaphorase act inactive and WT yeast gro inh inactive.
`CC1=CC(C)(C)N(S(=O)(=O)c2ccc(F)cc2)c2ccc(C)cc21` gave G6PDH CS inactive, L major viab inactive, Diaph inh CS inactive, Diaphorase act inactive and WT yeast gro inh 81.

High-throughput results from PubChem.
